Key:
[1] = biological target: T1, Voltage-gated L-type calcium channel (Homo sapiens, UniProt Q13936+Q13698+Q01668+O60840); test: (§1) Inhibition of voltage-dependent L-type calcium channel in human U373MG cells assessed as protection against oxygen glucose deprivation/reperfusion-induced injury by measuring recovery of cell viability at 1 uM administered at onset of reperfusion period measured after 16 hrs by alamar blue assay relative to control; type: cell-based
Procedure, shortened: (§2)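 U-373 MG astrocytoma cells seeded at 30000 cells/ml and grown 24 or 48 h (37 °C/5% CO2). OGD: 24 h at 37 °C in glucose-free DMEM pre-bubbled with 95% N2/5% CO2, in a sealed nitrogen-flushed chamber. Then 16 h reperfusion in normal medium; compounds added at reperfusion, diluted from DMSO stock (DMSO ≤0.1%). Viability by alamarBlue, 4 h at 37 °C, fluorescence ex 530–560/em 590 nm. Expressed as % recovery from injury, mean ± S.E. of ≥3 experiments in sixuplicate.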

[2] = biological target: T1, Voltage-gated L-type calcium channel; test: as §1, with “at 20” for “at 1”; type: cell-based; procedure, shortened: as §2
[3] = biological target: T1, Voltage-gated L-type calcium channel; test: Inhibition of voltage-dependent L-type calcium channel in human SH-SY5Y cells assessed as protection against glutamate-induced excitotoxicity by measuring recovery of cell viability at 1 uM measured after 24 hrs by alamar blue-based fluorescence method relative to control
[4] = biological target: T1, Voltage-gated L-type calcium channel; test: Inhibition of voltage-dependent L-type calcium channel in human SH-SY5Y cells assessed as protection against glutamate-induced excitotoxicity by measuring recovery of cell viability at 20 uM measured after 24 hrs by alamar blue-based fluorescence method relative to control
[5] = biological target: T2, Voltage-gated L-type calcium channel (Rattus norvegicus, UniProt P22002+Q02485+P27732); test: as §1, with “Wistar rat brain slices” for “human U373MG cells”, “LDH release” for “cell viability”, “20” for “1”, “90 mins” for “16 hrs”, “spectrophotometric” for “alamar blue”; set-up: scale not given: the % may be the effect or the level left; details: 1.5 h
[6] = biological target: T2, Voltage-gated L-type calcium channel; test: as §1, with “Wistar rat brain slices” for “human U373MG cells”, “edema formation” for “cell viability”, “20” for “1”, “90 mins” for “16 hrs by alamar blue assay”; set-up: scale not given: the % may be the effect or the level left; details: 1.5 h
[7] = tested on: Left cardiac atrium; test: Negative inotropic activity in guinea pig left atrium assessed as decrease in developed tension at 5 x 10^-7 M relative to control; type: ADME, tissue-based, Cavia porcellus; set-up: scale not given: the % may be the effect or the level left; details: 0.5 µM
[8] = tested on: Left cardiac atrium; test: Negative inotropic activity in guinea pig left atrium assessed as decrease in developed tension at 0.001 to 100 uM relative to control; type: ADME, tissue-based; details: Cavia porcellus
[9] = tested on: Right cardiac atrium; test: Negative chronotropic activity in guinea pig spontaneously beating right atrium assessed as decrease in atrial rate at 10^-5 M relative to control; type: ADME, tissue-based, Cavia porcellus; set-up: scale not given: the % may be the effect or the level left; details: 10 µM
[10] = tested on: Aorta; test: Inhibition of calcium-induced contraction in K+-depolarized guinea pig aortic strips at 10^-4 M relative to control; type: tissue-based; details: Cavia porcellus
[11] = tested on: Left cardiac atrium (Cavia porcellus); test: Negative inotropic activity in guinea pig left atrium assessed as decrease in developed tension
[12] = tested on: Right cardiac atrium; test: Negative chronotropic activity in guinea pig right atrium assessed as decrease in atrial rate at 5 x 10^-6 M relative to control; set-up: scale not given: the % may be the effect or the level left; details: 5 µM
[13] = tested on: Right cardiac atrium; test: Negative chronotropic activity in guinea pig spontaneously beating right atrium assessed as decrease in atrial rate; type: tissue-based; details: Cavia porcellus
[14] = Selectivity ratio of EC50 for negative chronotropic activity in guinea pig spontaneously beating right atrium to EC50 for negative inotropic activity in guinea pig left atrium; type: ADME, tissue-based, Cavia porcellus
[15] = tested on: Left cardiac atrium; test: Negative inotropic activity in guinea pig left atrium assessed as decrease in developed tension at 5 x 10^-6 M relative to control; type: ADME, tissue-based, Cavia porcellus; set-up: scale not given: the % may be the effect or the level left; details: 5 µM
[16] = tested on: Right cardiac atrium; test: Negative chronotropic activity in guinea pig spontaneously beating right atrium assessed as decrease in atrial rate at 5 x 10^-7 M relative to control; type: ADME, tissue-based, Cavia porcellus; set-up: scale not given: the % may be the effect or the level left; details: 0.5 µM
[17] = tested on: Aorta; test: Inhibition of calcium-induced contraction in K+-depolarized guinea pig aortic strips at 10^-7 M relative to control; type: tissue-based; details: Cavia porcellus
[18] = tested on: Right cardiac atrium; test: Negative chronotropic activity in guinea pig spontaneously beating right atrium assessed as decrease in atrial rate at 5 x 10^-6 M relative to control; type: ADME, tissue-based, Cavia porcellus; set-up: scale not given: the % may be the effect or the level left; details: 5 µM
[19] = tested on: Left cardiac atrium; test: Negative inotropic activity in guinea pig left atrium assessed as decrease in developed tension at 10^-5 M relative to control; set-up: scale not given: the % may be the effect or the level left; details: 10 µM
[20] = tested on: Aorta; test: Inhibition of calcium-induced contraction in K+-depolarized guinea pig aortic strips; type: ADME, tissue-based; details: Cavia porcellus
[21] = tested on: Right cardiac atrium; test: Negative inotropic activity in guinea pig right atrium assessed as decrease in developed tension at 5 x 10^-5 M relative to control; type: ADME, tissue-based, Cavia porcellus; set-up: scale not given: the % may be the effect or the level left; details: 50 µM
[22] = tested on: Aorta; test: Inhibition of calcium-induced contraction in K+-depolarized guinea pig aortic strips at 10^-5 M relative to control; type: tissue-based; details: Cavia porcellus
[23] = tested on: Left cardiac atrium; test: Negative inotropic activity in guinea pig left atrium assessed as decrease in developed tension at 10^-4 M relative to control; type: ADME, tissue-based, Cavia porcellus; set-up: scale not given: the % may be the effect or the level left; details: 100 µM
[24] = tested on: Right cardiac atrium; test: Negative inotropic activity in guinea pig right atrium assessed as decrease in developed tension at 10^-4 M relative to control; type: ADME, tissue-based, Cavia porcellus; set-up: scale not given: the % may be the effect or the level left; details: 100 µM
[25] = tested on: Right cardiac atrium; test: Negative chronotropic activity in guinea pig spontaneously beating right atrium assessed as decrease in atrial rate at 10^-4 M relative to control; type: ADME, tissue-based, Cavia porcellus; set-up: scale not given: the % may be the effect or the level left; details: 100 µM
[26] = tested on: Right cardiac atrium; test: Negative chronotropic activity in guinea pig spontaneously beating right atrium assessed as decrease in atrial rate at 10^-6 M relative to control; type: ADME, tissue-based, Cavia porcellus; set-up: scale not given: the % may be the effect or the level left; details: 1 µM
[27] = tested on: Right cardiac atrium; test: Negative inotropic activity in guinea pig right atrium assessed as decrease in developed tension at 10^-7 M relative to control; type: ADME, tissue-based, Cavia porcellus; set-up: scale not given: the % may be the effect or the level left; details: 0.1 µM
[28] = tested on: Left cardiac atrium; test: Negative inotropic activity in guinea pig left atrium assessed as decrease in developed tension at 5 x 10^-5 M relative to control; type: ADME, tissue-based, Cavia porcellus; set-up: scale not given: the % may be the effect or the level left; details: 50 µM
[29] = tested on: Right cardiac atrium; test: Negative inotropic activity in guinea pig right atrium assessed as decrease in developed tension at 10^-5 M relative to control; type: ADME, tissue-based, Cavia porcellus; set-up: scale not given: the % may be the effect or the level left; details: 10 µM
[30] = tested on: Right cardiac atrium; test: Negative chronotropic activity in guinea pig spontaneously beating right atrium assessed as decrease in atrial rate at 5 x 10^-5 M relative to control; type: tissue-based, Cavia porcellus; set-up: scale not given: the % may be the effect or the level left; details: 50 µM
[31] = tested on: Right cardiac atrium; test: Negative chronotropic activity in guinea pig spontaneously beating right atrium assessed as decrease in atrial rate at 10^-7 M relative to control; type: ADME, tissue-based, Cavia porcellus; set-up: scale not given: the % may be the effect or the level left; details: 0.1 µM
[32] = tested on: Aorta; test: Inhibition of calcium-induced contraction in K+-depolarized guinea pig aortic strips at 5 x 10^-6 M relative to control; type: tissue-based; details: Cavia porcellus

EC50 [8] [nM]	EC50 [11] [nM]	EC50 [13] [nM]	SMILES	Activity [1] [%]	Activity [2] [%]	Activity [3] [%]	Activity [4] [%]	Activity [5] [%]	Activity [6] [%]	inhibition at 100 µM [10] [%]	Ratio EC50 [14]	also measured
24	77	–	CCOC(=O)C1=C(C)NC(C)=C(C(=O)OCC)C1c1c(-c2ccc([N+](=O)[O-])cc2)nc2sc(F)cn12	22.2	28.5	28.8	51.1	23.3	76.4	13	–	Activity [7]: 78%; Activity [9]: 20%; Activity [12]: 67%
64	–	1650	CCOC(=O)C1=C(C)NC(C)=C(C(=O)OCC)C1c1c(-c2ccc(F)cc2)nc2sccn12	36.6	43.6	42.6	59.3	72.4	89.4	–	25 to 56	Activity [15]: 79%; Activity [16]: 91%; inhibition at 0.1 µM [17]: 6%
300	–	1670	COC(=O)C1=C(C)NC(C)=C(C(=O)OC)C1c1c(-c2cc(Br)c(OC)cc2OC)nc2sccn12	< 5	< 5	< 5	< 5	–	–	34	25 to 56	Activity [15]: 63%; Activity [18]: 74%
160	–	1240	CCOC(=O)C1=C(C)NC(C)=C(C(=O)OCC)C1c1c(-c2cc(F)c(F)cc2F)nc2sccn12	7.4	30.6	< 5	54.7	< 5	< 5	62	< 10	Activity [19]: 78%; Activity [18]: 93%; IC50 [20]: 5570 nM
93	1000	–	CCOC(=O)C1=C(C)NC(C)=C(C(=O)OCC)C1c1c(-c2ccc(OC(F)(F)F)cc2)nc2sc(Br)cn12	14.2	23.8	< 5	49.8	–	–	–	–	Activity [19]: 62%; Activity [21]: 85%; Activity [9]: 35%; inhibition at 10 µM [22]: 5%
1370	2170	–	CCOC(=O)C1=C(C)NC(C)=C(C(=O)OCC)C1c1c(-c2ccc([N+](=O)[O-])cc2)nc2sc(Cl)cn12	10.3	26.1	< 5	< 5	–	–	12	–	Activity [23]: 74%; Activity [24]: 79%; Activity [25]: 25%
26	–	120	CCOC(=O)C1=C(C)NC(C)=C(C(=O)OCC)C1c1c(-c2cc(OC)ccc2OC)nc2sc(Br)cn12	< 5	29.32	< 5	57.6	< 5	< 5	22	< 10	Activity [15]: 69%; Activity [26]: 94%
21	–	100	CCOC(=O)C1=C(C)NC(C)=C(C(=O)OCC)C1c1c(-c2ccc(F)c(F)c2)nc2sccn12	< 5	< 5	37.4	50.7	20.5	80.5	14	< 10	Activity [7]: 83%; Activity [26]: 77%
97	19	–	CCOC(=O)C1=C(C)NC(C)=C(C(=O)OCC)C1c1c(-c2ccc(Cl)cc2)nc2sccn12	< 5	< 5	6.8	44.4	–	–	43	–	Activity [23]: 61%; Activity [27]: 79%; Activity [16]: 38%
81	220	–	CCOC(=O)C1=C(C)NC(C)=C(C(=O)OCC)C1c1c(-c2cc([N+](=O)[O-])c(Cl)cc2Cl)nc2sc(Cl)cn12	16.5	15.4	40.8	40.7	–	–	17	–	Activity [28]: 86%; Activity [29]: 82%; Activity [30]: 37%
1270	–	4.3	CCOC(=O)C1=C(C)NC(C)=C(C(=O)OCC)C1c1c(-c2ccc(Br)c([N+](=O)[O-])c2)nc2sccn12	< 5	32.4	< 5	59.2	< 5	< 5	–	–	Activity [28]: 53%; Activity [31]: 90%; inhibition at 5 µM [32]: 41%

SMILES	EC50 [8] [nM]	EC50 [11] [nM]	EC50 [13] [nM]	Activity [1] [%]	Activity [2] [%]	Activity [3] [%]	Activity [4] [%]	Activity [5] [%]	Activity [6] [%]	inhibition at 100 µM [10] [%]	Ratio EC50 [14]	also measured
COC(=O)C1=C(C)NC(C)=C(C(=O)OC)C1c1ccccc1[N+](=O)[O-] [NIFEDIPINE]	–	–	39	34.4	73.7	55	101.6	–	–	–	–	Activity ([5]; Brain): 72.3%; Activity ([6]; Brain): 95.7%; Activity ([19]; Left cardiac atrium): 97%; Activity [31]: 85%
